Measurements of several laboratories.
Compare with care: the assays were run in different laboratories. Values after ≈ are worked out from the molar mass of the structure shown.

O=[N+]([O-])C1=Cc2ccccc2OC1c1ccc(F)cc1 (stereo not drawn)
IC50 (Leishmania tropica; parasite growth; THP-1; 72 h, intracellular, amastigote): 147 µg/mL

COc1ccc(C=NNC(=S)Nc2cccnc2)cc1OC
IC50 (Leishmania tropica; parasite growth, MTT; 72 h, promastigote): > 1000 µM

COc1ccc(N=Nc2c(N)nn3c(-c4ccco4)cc(-c4ccc(OCc5ccccc5)cc4)nc23)cc1
MIC (Saccharomyces cerevisiae; microbial growth, broth dilution; ATCC9763): 62.5 µg/mL (≈ 121 µM)

CCOC(=O)C1=C(CN2CCC[C@@H]2C(=O)Nc2cccc(B(O)O)c2)NC(c2nccs2)=N[C@@H]1c1ccc(F)cc1Br
EC50 (Hepatitis B virus; viral replication, inhibitor, qPCR; HepDES19; 72 h): 2.6 µM

CNC(=S)NN=Cc1ccc(C)cc1
IC50 (Leishmania tropica; parasite growth, MTT; 72 h, promastigote): 1050 µM

CCOC(=O)C1=C(CN2CCC(C(=O)Nc3cccc(B4OC(C)(C)C(C)(C)O4)c3)C2)NC(c2nccs2)=NC1c1ccc(F)cc1Br (stereo not drawn)
EC50 (Hepatitis B virus; viral replication, inhibitor, qPCR; HepDES19; 72 h): 0.87 µM

Cc1ccc(N=Nc2c(N)nn3c(-c4ccc(C)cc4)cc(-c4ccc(OCc5ccccc5)cc4)nc23)cc1
MFC (Saccharomyces cerevisiae; microbial killing, broth dilution; ATCC9763): 250 µg/mL (≈ 477 µM)

O=[N+]([O-])C1=Cc2ccccc2OC1c1cccc(Br)c1 (stereo not drawn)
IC50 (Leishmania tropica; parasite growth; THP-1; 72 h, intracellular, amastigote): 171 µg/mL

CCOC(=O)C1=C(CN2CCCC2C(=O)Nc2cccc(B3OC(C)(C)C(C)(C)O3)c2)NC(c2nccs2)=NC1c1ccc(F)cc1Br (stereo not drawn)
EC50 (Hepatitis B virus; viral replication, inhibitor, qPCR; HepDES19; 72 h): 0.37 µM

O=[N+]([O-])C1=Cc2ccccc2OC1c1cccc(Cl)c1 (stereo not drawn)
IC50 (Leishmania tropica; parasite growth; THP-1; 72 h, intracellular, amastigote): 151 µg/mL

Nc1nn2c(-c3ccco3)cc(-c3ccc(OCc4ccccc4)cc3)nc2c1N=Nc1ccc(F)cc1
MFC (Saccharomyces cerevisiae; microbial killing, broth dilution; ATCC9763): 62.5 µg/mL (≈ 124 µM)

CCOC(=O)C1=C(CN2CCCC2C(=O)Nc2ccc(B3OC(C)(C)C(C)(C)O3)cc2)NC(c2nccs2)=NC1c1ccc(F)cc1Br (stereo not drawn)
EC50 (Hepatitis B virus; viral replication, inhibitor, qPCR; HepDES19; 72 h): 0.37 µM

Cc1ccc(COc2cccc(C3Oc4ccccc4C=C3[N+](=O)[O-])c2)cc1 (stereo not drawn)
IC50 (Leishmania tropica; parasite growth; THP-1; 72 h, intracellular, amastigote): 162 µg/mL

COc1ccc(N=Nc2c(N)nn3c(-c4ccc(C)cc4)cc(-c4ccc(OCc5ccccc5)cc4)nc23)cc1
MIC (Saccharomyces cerevisiae; microbial growth, broth dilution; ATCC9763): 31.3 µg/mL (≈ 57.9 µM)

O=[N+]([O-])C1=Cc2ccccc2OC1c1ccc(Cl)cc1 (stereo not drawn)
IC50 (Leishmania tropica; parasite growth; THP-1; 72 h, intracellular, amastigote): 155 µg/mL

C[C@@H]1[C@H](O)[C@@H](C)/C=C/C=C/C=C/C=C/C=C/C=C/C=C/[C@H](O[C@@H]2O[C@H](C)[C@@H](O)[C@H](N)[C@@H]2O)C[C@@H]2O[C@](O)(C[C@@H](O)C[C@@H](O)[C@H](O)CC[C@@H](O)C[C@@H](O)CC(=O)O[C@H]1C)C[C@H](O)[C@H]2C(=O)O
IC50 (Leishmania tropica; parasite growth; J774.A1; 72 h, intracellular, amastigote): 27.9 µM

O=[N+]([O-])C1=Cc2ccccc2OC1c1cccc(OCc2ccc([N+](=O)[O-])cc2)c1 (stereo not drawn)
IC50 (Leishmania tropica; parasite growth; THP-1; 72 h, intracellular, amastigote): 144 µg/mL

CNC(=S)NN=Cc1ccc(Br)cc1
IC50 (Leishmania tropica; parasite growth, MTT; 72 h, promastigote): 92.3 µM

OC(Cn1cncn1)(Cn1cncn1)c1ccc(F)cc1F
MIC (Saccharomyces cerevisiae; microbial growth, broth dilution; BY4742; 48 h): 8 µg/mL (≈ 26.1 µM)

COc1ccc(N=Nc2c(N)nn3c(-c4ccc(Cl)cc4Cl)cc(-c4ccc(OCc5ccccc5)cc4)nc23)cc1
MIC (Saccharomyces cerevisiae; microbial growth, broth dilution; ATCC9763): 125 µg/mL (≈ 210 µM)

Cc1ccc(COc2ccc(C3Oc4ccccc4C=C3[N+](=O)[O-])cc2)cc1 (stereo not drawn)
IC50 (Leishmania tropica; parasite growth; THP-1; 72 h, intracellular, amastigote): 150 µg/mL

C[C@@H]1[C@H](O)[C@@H](C)/C=C/C=C/C=C/C=C/C=C/C=C/C=C/[C@H](O[C@@H]2O[C@H](C)[C@@H](O)[C@H](N)[C@@H]2O)C[C@@H]2O[C@](O)(C[C@@H](O)C[C@@H](O)[C@H](O)CC[C@@H](O)C[C@@H](O)CC(=O)O[C@H]1C)C[C@H](O)[C@H]2C(=O)O
MIC (Saccharomyces cerevisiae; microbial growth, broth dilution; BY4742; 48 h): 0.25 µg/mL (≈ 0.271 µM)

CCOC(=O)C1=C(CN2CCC(C(=O)Nc3ccccc3B(O)O)C2)NC(c2nccs2)=NC1c1ccc(F)cc1Br (stereo not drawn)
EC50 (Hepatitis B virus; viral replication, inhibitor, qPCR; HepDES19; 72 h): 1.97 µM

CNC(=S)NN=Cc1ccc(F)cc1
IC50 (Leishmania tropica; parasite growth; J774.A1; 72 h, intracellular, amastigote): 762 µM

Cc1ccc(-c2cc(-c3ccc(OCc4ccccc4)cc3)nc3c(N=Nc4ccc(F)cc4)c(N)nn23)cc1
MIC (Saccharomyces cerevisiae; microbial growth, broth dilution; ATCC9763): 62.5 µg/mL (≈ 118 µM)

O=[N+]([O-])C1=Cc2ccccc2OC1c1ccccc1OCc1ccccc1Cl (stereo not drawn)
IC50 (Leishmania tropica; parasite growth; THP-1; 72 h, intracellular, amastigote): 171 µg/mL

S=C(NN=Cc1ccc(Br)cc1)Nc1cccnc1
IC50 (Leishmania tropica; parasite growth; J774.A1; 72 h, intracellular, amastigote): 475 µM

Cc1ccc(N=Nc2c(N)nn3c(-c4ccc(Cl)cc4Cl)cc(-c4ccc(OCc5ccccc5)cc4)nc23)cc1
MIC (Saccharomyces cerevisiae; microbial growth, broth dilution; ATCC9763): 31.3 µg/mL (≈ 54 µM)

CCOC(=O)C1=C(CN2CCC(C(=O)Nc3ccccc3B3OC(C)(C)C(C)(C)O3)C2)NC(c2nccs2)=NC1c1ccc(F)cc1Br (stereo not drawn)
EC50 (Hepatitis B virus; viral replication, inhibitor, qPCR; HepDES19; 72 h): 3.17 µM

CNC(=S)NN=Cc1ccc(OC)c(OC)c1
IC50 (Leishmania tropica; parasite growth, MTT; 72 h, promastigote): 258 µM

CCOC(=O)C1=C(CN2CCC[C@H]2C(=O)Nc2ccc(B(O)O)cc2)NC(c2nccs2)=N[C@@H]1c1ccc(F)cc1Br
EC50 (Hepatitis B virus; viral replication, inhibitor, qPCR; HepDES19; 72 h): 33.3 µM

CNC(=S)NN=Cc1ccc([N+](=O)[O-])cc1
IC50 (Leishmania tropica; parasite growth, MTT; 72 h, promastigote): 240 µM

CC(=O)N1CCN(c2ccc(OCC3COC(Cn4ccnc4)(c4ccc(Cl)cc4Cl)O3)cc2)CC1 (stereo not drawn)
MIC (Saccharomyces cerevisiae; microbial growth, broth dilution; ATCC9763): 1.95 µg/mL (≈ 3.67 µM)
